Square brackets hold non-standard residues; d marks the D form. Peptide text beside a SMILES is read from it. * marks the point of attachment. Phe(3,4-(OMe)2) = COc1ccc(C[C@H](N)C(=O)O)cc1OC; Phe(F5) = N[C@@H](Cc1c(F)c(F)c(F)c(F)c1F)C(=O)O; Lys(Et,iPr) = CCN(CCCC[C@H](N)C(=O)O)C(C)C; Cha = N[C@@H](CC1CCCCC1)C(=O)O; Nicotinoyl = O=C(c1cccnc1)*; X1 = Nc1cc(C(=O)*)ccc1Br
Tests used:
CBX5 chromodomain = CBX5 chromodomain (Homo sapiens, UniProt P45973); assay: TR-FRET competition assay, CBX5; format: binding; conditions: for affinity improvement toward CBX5 over UNC5191 by TR-FRET: compared to UNC5191; for selectivity for CBX5 over CBX7: from TR-FRET IC50 values
In short: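 Competition of biotinylated peptide tracer P42 from His-tagged chromodomain: CBX5 30 nM with 30 nM tracer, MPP8 25 nM with 50 nM tracer. Detection with 10 nM ULight-anti-6xHis and 2 nM Eu-streptavidin in 20 mM Tris pH 7.5, 150 mM NaCl, 0.05% Tween 20, 2 mM DTT. 1 h equilibration in dark; 665/615 nm ratio. 0–100% scale against DMSO and 100 μM UNC5241. Four-parameter IC50 fit; mean ± SD of three replicates.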

CBX5 (HP1α) chromodomain = CBX5 (HP1α) chromodomain (Homo sapiens, UniProt P45973); assay: Isothermal titration calorimetry; format: binding; conditions: for Kd: CBX5 ITC Kd, 25 °C
In short: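 Run at 25 °C in 25 mM Tris–HCl pH 7.5, 150 mM NaCl, 2 mM β-mercaptoethanol. His-tagged chromodomain expressed in E. coli and purified by Ni affinity and size exclusion; concentration by Edelhoch method. Typically 50 μM protein with 0.5 mM compound or 100 μM with 1.0 mM, always 10:1. One 0.2 μL injection, then 26 × 1.5 μL at 180 s spacing; first point deleted; one-site fit. Mean ± SD of at least two replicates.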

Sequence of CBX5 chromodomain (P45973 18-75): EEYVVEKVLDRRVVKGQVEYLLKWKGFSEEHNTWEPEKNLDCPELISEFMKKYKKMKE
Sequence of CBX5 (HP1α) chromodomain (P45973 18-75): as above

With `CCN(CCCC[C@H](NC(=O)[C@H](CC(C)C)NC(=O)[C@H](C)NC(=O)[C@H](Cc1c(F)c(F)c(F)c(F)c1F)NC(=O)c1cccnc1)C(=O)N[C@@H](CO)C(N)=O)C(C)C` [UNC4869, N-((8S,11S,14S,17S)-8-(((S)-1-Amino-3-hydroxy-1-oxopropan-2-yl)carbamoyl)-3-ethyl-11-isobutyl-2,14-dimethyl-10,13,16-trioxo-18-(perfluorophenyl)-3,9,12,15-tetraazaoctadecan-17-yl)nicotinamide] (Nicotinoyl-[Phe(F5)]AL[Lys(Et,iPr)]S-NH2) the “affinity improvement toward CBX5 over UNC5191 by TR-FRET” value (CBX5 chromodomain) was “about 3 fold” and the “selectivity for CBX5 over CBX7” value (CBX5 chromodomain) was 26 fold.

For `CCN(CCCC[C@H](NC(=O)[C@H](Cc1ccc(OC)c(OC)c1)NC(=O)[C@H](C)NC(=O)[C@H](CC1CCCCC1)NC(=O)c1ccc(Br)c(N)c1)C(=O)N[C@@H](CO)C(N)=O)C(C)C` [UNC7047, 3-Amino-N-((8S,11S,14S,17S)-8-(((S)-1-amino-3-hydroxy-1-oxopropan-2-yl)carbamoyl)-18-cyclohexyl-11-(3,4-dimethoxybenzyl)-3-ethyl-2,14-dimethyl-10,13,16-trioxo-3,9,12,15-tetraazaoctadecan-17-yl)-4-bromobenzamide] (X1-[Cha]A[Phe(3,4-(OMe)2)][Lys(Et,iPr)]S-NH2), the IC50 (CBX5 chromodomain) was 0.079 ± 0.04 µM, the “affinity improvement toward CBX5 over UNC5191 by TR-FRET” value (CBX5 chromodomain) was 80 fold and the Kd (CBX5 (HP1α) chromodomain; mean ± SD of three replicates) was 0.237 ± 0.068 µM. The “potency for CBX5 relative to UNC5191 by ITC” value (CBX5 (HP1α) chromodomain; ITC Kd compared to UNC5191) was 30 fold.

`CCN(CCCC[C@H](NC(=O)[C@H](CC(C)C)NC(=O)[C@H](C)NC(=O)[C@H](Cc1ccccc1)NC(=O)c1cccnc1)C(=O)N[C@@H](CO)C(N)=O)C(C)C` [UNC5191, N-((8S,11S,14S,17S)-8-(((S)-1-Amino-3-hydroxy-1-oxopropan-2-yl)carbamoyl)-3-ethyl-11-isobutyl-2,14-dimethyl-10,13,16-trioxo-18-phenyl-3,9,12,15-tetraazaoctadecan-17-yl)nicotinamide] (Nicotinoyl-FAL[Lys(Et,iPr)]S-NH2) was tested, and the Kd (CBX5 (HP1α) chromodomain; one site binding model) was 6.93 ± 0.82 µM.

With `CCN(CCCC[C@H](NC(=O)[C@H](CC(C)C)NC(=O)[C@H](C)NC(=O)[C@H](CC1CCCCC1)NC(=O)c1cccnc1)C(=O)N[C@@H](CO)C(N)=O)C(C)C` [UNC6383, N-((8S,11S,14S,17S)-8-(((S)-1-Amino-3-hydroxy-1-oxopropan-2-yl)carbamoyl)-18-cyclohexyl-3-ethyl-11-isobutyl-2,14-dimethyl-10,13,16-trioxo-3,9,12,15-tetraazaoctadecan-17-yl)nicotinamide] (Nicotinoyl-[Cha]AL[Lys(Et,iPr)]S-NH2) the “selectivity for CBX5 over CBX7” value (CBX5 chromodomain) was 11 fold.

`CCN(CCCC[C@H](NC(=O)[C@H](Cc1ccccc1)NC(=O)[C@H](C)NC(=O)[C@H](Cc1ccccc1)NC(=O)c1cccnc1)C(=O)N[C@@H](CO)C(N)=O)C(C)C` [UNC6384, N-((8S,11S,14S,17S)-8-(((S)-1-Amino-3-hydroxy-1-oxopropan-2-yl)carbamoyl)-11-benzyl-3-ethyl-2,14-dimethyl-10,13,16-trioxo-18-phenyl-3,9,12,15-tetraazaoctadecan-17-yl)nicotinamide] (Nicotinoyl-FAF[Lys(Et,iPr)]S-NH2) was tested, and the Kd (CBX5 (HP1α) chromodomain; one site binding model) was 3.38 µM.

With `CCN(CCCC[C@H](NC(=O)[C@H](Cc1ccc(OC)c(OC)c1)NC(=O)[C@H](C)NC(=O)[C@H](Cc1ccccc1)NC(=O)c1cccnc1)C(=O)N[C@@H](CO)C(N)=O)C(C)C` [UNC6392, N-((8S,11S,14S,17S)-8-(((S)-1-Amino-3-hydroxy-1-oxopropan-2-yl)carbamoyl)-11-(3,4-dimethoxybenzyl)-3-ethyl-2,14-dimethyl-10,13,16-trioxo-18-phenyl-3,9,12,15-tetraazaoctadecan-17-yl)nicotinamide] (Nicotinoyl-FA[Phe(3,4-(OMe)2)][Lys(Et,iPr)]S-NH2) the Kd (CBX5 (HP1α) chromodomain; one site binding model) was 1.27 µM and the “potency for CBX5 relative to UNC6384 by ITC” value (CBX5 (HP1α) chromodomain; ITC Kd compared to UNC6384) was 2 fold.
